Measured values as given in PMC8882712 (Cell chemical biology, 2021).

Assays:
[1] = test system: EOL-1, RS4;11 and MM1.S cells; assay: Cell growth inhibition assay; assay type: cell-based, human; conditions: for EC50: Homo sapiens, 192 h, read-out: EC50 (growth inhibition)
Summary of the method: (§1)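 Cells were kept in RPMI 1640 with 10% FBS and 1% penicillin/streptomycin. 0.5 million cells per well were seeded in triplicate and treated with various final compound concentrations, with compound-containing medium renewed every two days. Cultures were diluted to stay below 1×10^6/mL and counted automatically every two days. EC50 came from nonlinear regression over at least three experiments, given as mean ± SD.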

EOL-1 and MM1.S cells [2] = assay: Colony formation assay; assay type: cell-based, human; conditions: 2.5 μM
Summary of the method: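 20,000 cells per well were plated in triplicate. Medium containing compound or vehicle was replaced every four days. After 4 weeks, wells were stained with 100 μg/mL iodonitrotetrazolium chloride, and colonies were counted after overnight incubation.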

cancer cells = conditions: ref Bottcher et al., 2019; cited from earlier work
NSD3S = molecular target: T1, NSD3S (Homo sapiens, UniProt Q9BZ95); assay: Immunoblotting for NSD3S in 293FT cells; assay type: cell-based; conditions: 48-hour treatment; for NSD3 degradation (immunoblot): 293FT cells, indicated concentrations
T1 sequence (Q9BZ95 1-645 isoform Q9BZ95-3): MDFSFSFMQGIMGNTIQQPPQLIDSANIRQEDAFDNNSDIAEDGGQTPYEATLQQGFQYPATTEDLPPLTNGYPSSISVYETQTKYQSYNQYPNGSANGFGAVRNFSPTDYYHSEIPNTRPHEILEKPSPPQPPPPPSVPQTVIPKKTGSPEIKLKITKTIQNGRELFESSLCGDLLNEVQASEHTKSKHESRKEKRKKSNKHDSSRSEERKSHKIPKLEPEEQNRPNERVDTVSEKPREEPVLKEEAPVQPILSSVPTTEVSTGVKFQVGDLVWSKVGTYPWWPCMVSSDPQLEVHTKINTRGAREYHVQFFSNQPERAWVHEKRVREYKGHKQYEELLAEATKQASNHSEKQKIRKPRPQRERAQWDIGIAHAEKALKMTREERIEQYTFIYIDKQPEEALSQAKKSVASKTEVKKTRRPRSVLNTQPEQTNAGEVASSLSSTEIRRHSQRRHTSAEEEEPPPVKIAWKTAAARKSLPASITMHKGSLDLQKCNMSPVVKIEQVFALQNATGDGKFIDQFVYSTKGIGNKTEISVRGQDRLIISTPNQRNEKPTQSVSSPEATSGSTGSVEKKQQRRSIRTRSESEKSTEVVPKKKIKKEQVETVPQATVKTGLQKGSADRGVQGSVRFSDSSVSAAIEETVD
Summary of the method: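 293FT cells were grown in DMEM with 10% FBS and 1% penicillin/streptomycin. NSD3 was detected by western blot with rabbit anti-NSD3 antibody, using rabbit anti-GAPDH as loading control and HRP-linked secondary antibodies.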

NSD3 [3] = molecular target: T2, NSD3 (Homo sapiens, UniProt Q9BZ95); assay: Immunoblotting for NSD3 degradation in hematological cancer cells; assay type: cell-based
T2 sequence (Q9BZ95 1-645 isoform Q9BZ95-3): T1 sequence (Q9BZ95 1-645 isoform Q9BZ95-3)

NSD3 [4] = molecular target: T2, NSD3; assay: Ubiquitination assay of Flag-tagged NSD3S in 293FT cells; assay type: cell-based; conditions: 293FT cells expressing Flag-tagged NSD3S, 48-hour treatment
EOL-1 cells = assay: Mass spectrometry-based global proteomic profiling; assay type: cell-based, human; conditions: 2.5 μM, 30 hours, more than 5,000 proteins detected
K562 cells = assay: Cell growth inhibition assay in K562 cells; assay type: cell-based, human; conditions: 2.5 μM, ten days
Summary of the method: as §1

EOL-1 and MM1.S cells [5] = assay: Apoptosis induction; assay type: cell-based, human; conditions: 2.5 μM, four-day treatment
Summary of the method: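 EOL-1 and MM1.S cells were grown in RPMI 1640 with 10% FBS and 1% penicillin/streptomycin. Lines were authenticated by genetic fingerprinting and screened monthly for mycoplasma. Apoptosis was assessed by western blot with rabbit anti-cleaved caspase-3 and anti-cleaved caspase-7 antibodies, detected with an HRP-linked anti-rabbit IgG secondary.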

cMyc [6] = assay: Immunoblotting for cMyc protein levels; assay type: cell-based, human
Summary of the method: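 cMyc was detected by western blot with rabbit anti-cMyc antibody, using rabbit anti-GAPDH as loading control. VHL status was checked with mouse anti-VHL. VHL was knocked out by CRISPR/Cas9 and compared with WT cells. EOL-1 and MM1.S cells were grown in RPMI 1640 and 293FT cells in DMEM, each with 10% FBS and 1% penicillin/streptomycin.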

cMyc [7] = assay: cMyc ubiquitination assay in EOL-1 cells; assay type: cell-based, human; conditions: 2.5 μM, 48-hour treatment
Summary of the method: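 Lysates were heat-denatured 5 min at 95°C, diluted with EBC, sonicated and cleared. Immunoprecipitation with antibody ran overnight at 4°C, then protein A/G magnetic beads for 3 h at 4°C. Blots were probed with mouse anti-ubiquitin.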

[8] = test system: CBLB, IFITM1, SELL and MAP7; assay: RT-qPCR and western blots of NSD3-upregulated gene targets; assay type: cell-based, human; conditions: EOL-1 or MM1.S cells, 2.5 μM, 48 hours, compared to BI-9321 and MS9715N
Summary of the method: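 For mRNA, RT-qPCR relative expression was calculated by the 2−ΔΔCT method and normalized to the mean of beta-actin. For protein, western blots used rabbit anti-CBLB and rabbit anti-IFITM1 antibodies with rabbit anti-GAPDH as loading control. Cells were grown in RPMI 1640 with 10% FBS.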

NSD3 PWWP1 domain = molecular target: T3, NSD3 PWWP1 domain (Homo sapiens, UniProt Q9BZ95); assay: Isothermal titration calorimetry; assay type: binding
T3 sequence (Q9BZ95 247-402): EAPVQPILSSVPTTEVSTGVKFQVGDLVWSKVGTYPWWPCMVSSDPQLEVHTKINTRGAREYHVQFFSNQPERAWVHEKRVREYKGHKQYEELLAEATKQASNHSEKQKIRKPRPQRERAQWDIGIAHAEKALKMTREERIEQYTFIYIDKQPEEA

In the case of Cc1cc(CN)cc(C)c1-c1ncn(C)c1-c1ccnc2cc(F)ccc12 [BI-9321, reference compound], the EC50 [1] is listed as greater than 10 µM, the colony-forming capabilities (EOL-1 and MM1.S cells [2]) is listed as “little or no effect” and the “killing of cancer cells” value (cancer cells) is listed as “does not lead to effective killing of cancer cells”.

For Cc1cc(CNCCCC(=O)NCCOCCOCCNc2cccc3c2C(=O)N(C2CCC(=O)NC2=O)C3=O)cc(C)c1-c1ncn(C)c1-c1ccnc2cc(F)ccc12 (stereo not drawn) [Compound 1, N-(2-(2-(2-((2-(2,6-dioxopiperidin-3-yl)-1,3-dioxoisoindolin-4-yl)amino)ethoxy)ethoxy)ethyl)-4-((4-(5-(7-fluoroquinolin-4-yl)-1-methyl-1H-imidazol-4-yl)-3,5-dimethylbenzyl)amino) butanamide], the “NSD3 degradation (immunoblot)” value (NSD3S) was “failed to degrade NSD3”.

With Cc1cc(CNCCCC(=O)NCCCCCNc2cccc3c2C(=O)N(C2CCC(=O)NC2=O)C3=O)cc(C)c1-c1ncn(C)c1-c1ccnc2cc(F)ccc12 (stereo not drawn) [Compound 2, N-(5-((2-(2,6-dioxopiperidin-3-yl)-1,3-dioxoisoindolin-4-yl)amino)pentyl)-4-((4-(5-(7-fluoroquinolin-4-yl)-1-methyl-1H-imidazol-4-yl)-3,5-dimethylbenzyl)amino)butanamide] the “NSD3 degradation (immunoblot)” value (NSD3S) was “failed to degrade NSD3”.

For Cc1cc(CNCCCC(=O)NCCCCCCCCC(=O)N[C@H](C(=O)N2C[C@H](O)C[C@H]2C(=O)NCc2ccc(-c3scnc3C)cc2)C(C)(C)C)cc(C)c1-c1ncn(C)c1-c1ccnc2cc(F)ccc12 [Compound 5, (2S,4R)-1-((S)-2-(9-(4-((4-(5-(7-fluoroquinolin-4-yl)-1-methyl-1H-imidazol-4-yl)-3,5-dimethylbenzyl)amino)butanamido)nonanamido)-3,3-dimethylbutanoyl)-4-hydroxy-N-(4-(4-methylthiazol-5-yl)benzyl)pyrrolidine-2-carboxamide], the “NSD3 degradation (immunoblot)” value (NSD3S) was “clearly induced NSD3 degradation at 10–40 μM”.

In the case of Cc1cc(CNCCCC(=O)NCCCCNC(=O)C[C@H](NC(=O)[C@@H]2C[C@@H](O)CN2C(=O)[C@@H](NC(=O)C2(F)CC2)C(C)(C)C)c2ccc(-c3scnc3C)cc2)cc(C)c1-c1ncn(C)c1-c1ccnc2cc(F)ccc12 [Compound 6, (2S,4R)-1-((S)-2-(1-fluorocyclopropane-1-carboxamido)-3,3-dimethylbutanoyl)-N-((S)-3-((4-(4-((4-(5-(7-fluoroquinolin-4-yl)-1-methyl-1H-imidazol-4-yl)-3,5-dimethylbenzyl)amino)butanamido)butyl)amino)-1-(4-(4-methylthiazol-5-yl)phenyl)-3-oxopropyl)-4-hydroxypyrrolidine-2-carboxamide], the “NSD3 degradation (immunoblot)” value (NSD3S) is reported as “did not lead to effective degradation of NSD3”.

In the case of Cc1cc(CNCCCC(=O)NCCCCCCCCC(=O)N[C@H](C(=O)N2C[C@H](O)C[C@H]2C(=O)N[C@@H](C)c2ccc(-c3scnc3C)cc2)C(C)(C)C)cc(C)c1-c1ncn(C)c1-c1ccnc2cc(F)ccc12 [MS9715, (2S,4R)-1-((S)-2-(9-(4-((4-(5-(7-fluoroquinolin-4-yl)-1-methyl-1H-imidazol-4-yl)-3,5-dimethylbenzyl)amino)butanamido)nonanamido)-3,3-dimethylbutanoyl)-4-hydroxy-N-((S)-1-(4-(4-methylthiazol-5-yl)phenyl)ethyl)pyrrolidine-2-carboxamide], the “NSD3 degradation in VHL knockout cells” value (NSD3S; 293FT cells with CRISPR/Cas9-mediated KO of VHL vs WT) is reported as “abrogated the MS9715-mediated NSD3 degradation”, the “concentration-dependent depletion of cellular NSD3S” value (NSD3 [3]; EOL-1, MM1.S and MOLM13 cells, 48-hour treatment) is reported as “concentration-dependent depletion of cellular NSD3S” and the “depletion of NSD3S and NSD3L isoforms” value (NSD3 [3]; EOL-1 and MM1.S cells) is reported as “led to depletion of both NSD3S and NSD3L isoforms”. The “time-dependent NSD3S degradation” value (NSD3 [3]; EOL-1 and MM1.S cells, 2.5 μM) was “significant degradation occurring at as early as 24 hours”, the Dmax (NSD3 [3]; MOLM-13, read-out: maximum degradation (Dmax)) was greater than 80% and the DC50 (NSD3 [3]; read-out: half-maximal degradation concentration (DC50), MOLM13 cells, 48-hour treatment, mean ± SD from three independent experiments) was 4.9 ± 0.4 µM. The “ubiquitination of cellular NSD3” value (NSD3 [4]) was “induced ubiquitination of cellular NSD3 in a concentration-dependent manner”, the “proteome-wide selectivity (significantly downregulated proteins)” value (EOL-1 cells) was “NSD3 was the only protein showing significant downregulation” and the growth inhibitory activity ([1]; 2.5 μM, ten days, EOL-1, MM1.S and RS4;11 cells) was “effectively inhibited the growth”. For the same compound, the EC50 [1] was 2 to 4 µM, the growth inhibitory activity (K562 cells) was “little growth inhibitory effect” and the colony-forming capabilities (EOL-1 and MM1.S cells [2]) was “drastically decreased colony-forming capabilities”. For the same compound, the induction of apoptosis (EOL-1 and MM1.S cells [5]) was “induced a prominent increase of apoptosis”, the “protein levels of cMyc” value (cMyc [6]; EOL-1 and MM1.S cells, 2.5 μM, 48 hours) was “significant decrease in the protein levels of cMyc” and the “cMyc depletion in VHL-deficient cells” value (cMyc [6]; VHL-deficient EOL-1 and 293FT cells relative to WT, 48-hour treatment) was “almost completely diminished”. For the same compound, the “ubiquitination of cellular cMyc” value (cMyc [7]) was “significantly enhanced” and the “suppression of expression of CBLB, IFITM1, SELL and MAP7” value [8] was “superior effect”.

For Cc1cc(CNCCCC(=O)NCCCCCCCCC(=O)N[C@H](C(=O)N2C[C@@H](O)C[C@@H]2C(=O)N[C@@H](C)c2ccc(-c3scnc3C)cc2)C(C)(C)C)cc(C)c1-c1ncn(C)c1-c1ccnc2cc(F)ccc12 [MS9715N, (2R,4S)-1-((S)-2-(9-(4-((4-(5-(7-fluoroquinolin-4-yl)-1-methyl-1H-imidazol-4-yl)-3,5-dimethylbenzyl)amino)butanamido)nonanamido)-3,3-dimethylbutanoyl)-4-hydroxy-N-((S)-1-(4-(4-methylthiazol-5-yl)phenyl)ethyl)pyrrolidine-2-carboxamide], the Kd (NSD3 PWWP1 domain) was 1.62 ± 0.33 µM, the EC50 [1] was greater than 10 µM and the colony-forming capabilities (EOL-1 and MM1.S cells [2]) was “little or no effect”.
